Experimental data reported in PubChem BioAssay.
The source made the active and inactive calls.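 The calls were made as follows, unless noted: active = viability at or below 30% in both replicate assays; inconclusive = viability at or below 30% in just one of the two assays; inactive = the rest.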

How the values were obtained:
[1] = Her2 expression decrease, cell viability multiplex – SKBR3 breast tumor cells, AlphaScreen, ATP viability, primary screen (AID 461;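 active = Her2 level under about 52% in both replicate screens, with viability over 70% of control, limit read from the data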;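 as to Her2 level: lower value means less Her2 protein in the cells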;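 as to viability: percent of carrier control wells set as 100% viability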); conditions: SKBR3 Her2 protein level, 18-24 h, measured here: SKBR3 viability, ATP luminescence, at 10 µM
[2] = biological target: Receptor tyrosine-protein kinase erbB-2 (Homo sapiens) (UniProt P04626); test: as above; conditions: 18-24 h, at 10 µM, stronger effect = lower value
Sequence of Receptor tyrosine-protein kinase erbB-2 (Homo sapiens) (P04626 whole entry, looked up): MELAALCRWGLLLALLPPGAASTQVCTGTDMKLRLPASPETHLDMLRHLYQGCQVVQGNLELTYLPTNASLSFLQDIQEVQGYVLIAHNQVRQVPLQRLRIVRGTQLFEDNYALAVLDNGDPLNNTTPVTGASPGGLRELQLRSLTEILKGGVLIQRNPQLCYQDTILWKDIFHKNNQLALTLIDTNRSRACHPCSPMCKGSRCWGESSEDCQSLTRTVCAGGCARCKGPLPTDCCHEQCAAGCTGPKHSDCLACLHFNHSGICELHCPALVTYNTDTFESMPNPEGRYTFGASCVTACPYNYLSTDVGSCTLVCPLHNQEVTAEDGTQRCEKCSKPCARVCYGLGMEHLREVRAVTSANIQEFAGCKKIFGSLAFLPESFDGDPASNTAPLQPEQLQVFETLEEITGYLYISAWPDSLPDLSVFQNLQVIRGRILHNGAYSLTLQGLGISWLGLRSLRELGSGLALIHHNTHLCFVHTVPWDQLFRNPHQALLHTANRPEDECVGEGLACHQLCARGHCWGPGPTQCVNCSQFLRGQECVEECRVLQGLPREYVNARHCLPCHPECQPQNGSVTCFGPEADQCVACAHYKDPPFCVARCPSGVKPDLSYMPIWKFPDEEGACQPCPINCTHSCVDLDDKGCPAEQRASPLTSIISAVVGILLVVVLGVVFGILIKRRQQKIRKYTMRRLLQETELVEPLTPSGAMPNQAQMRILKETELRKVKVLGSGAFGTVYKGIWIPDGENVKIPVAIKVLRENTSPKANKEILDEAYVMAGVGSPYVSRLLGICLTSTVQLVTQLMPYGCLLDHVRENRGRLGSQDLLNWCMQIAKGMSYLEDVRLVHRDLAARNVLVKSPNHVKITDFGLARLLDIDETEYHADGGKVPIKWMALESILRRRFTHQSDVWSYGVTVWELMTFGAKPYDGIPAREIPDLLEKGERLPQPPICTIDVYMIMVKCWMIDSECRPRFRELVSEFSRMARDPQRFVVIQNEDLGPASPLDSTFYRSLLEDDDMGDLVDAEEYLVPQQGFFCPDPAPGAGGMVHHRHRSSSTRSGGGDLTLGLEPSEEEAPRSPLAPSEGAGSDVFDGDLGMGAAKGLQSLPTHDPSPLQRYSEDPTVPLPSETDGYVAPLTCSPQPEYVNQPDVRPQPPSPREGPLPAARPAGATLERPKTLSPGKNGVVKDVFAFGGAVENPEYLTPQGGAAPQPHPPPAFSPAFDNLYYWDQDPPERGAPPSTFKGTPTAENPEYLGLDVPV

[3] = reduced viability of SK-BR-3 breast cancer cells – cell-based, 24 h, human, pilot screen (AID 572;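 active = viability at or below 10% of carrier control in both of two separate runs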;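 also: compound exposure lasted between 18 and 24 h rather than exactly 24 h; 100% = carrier-treated control wells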); conditions: SK-BR-3 viability, CellTiter-Glo luminescence, at 10 µM, stronger effect = lower value
[4] = HUVEC growth inhibition – cell-based, human, primary screen (AID 575); conditions: HUVEC proliferation, CellTiter-Glo luminescence, 72 h; at 10 µM; stronger effect = lower value;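 also: 100% = median of untreated cell wells with 0.1% DMSO on each plate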
In short: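 Test system – primary HUVEC, no more than 12 passages · Dosing – one dose, 10 µM final, 0.1% DMSO · Times – 72 h treatment at 37 °C · Measured by – ATP-based CellTiter-Glo luminescent read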

[5] = H69AR cell proliferation blockers – human, duplicate replicates, primary screen (AID 580;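 active = viability at or under a set limit in both replicates, limit being median viability minus 3 SD, cut at about 48% in these data, passing the limit was not always enough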;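 also: 100% = mean luminescence of untreated wells and 0% = no signal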); conditions: H69AR lung tumor cells viability, ATP luminescence, 72 h; at 10 µM; stronger effect = lower value
[6] = MRP1 drug-resistance reversers in H69AR cells – cell-based, doxorubicin co-treatment, pilot screen (AID 601;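 active = viability loss from added drug above about 55%, and viability with drug at most 40%, in both replicates, limit read from the data, passing the limit was not always enough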); conditions: CellTiter-Glo, 72 h, at 10 µM; for differential viability (reversal): stronger effect = higher value
[7] = yeast transport mutant growth inhibition pilot in 384-well plates, post-Golgi transport modulator project (AID 636; in the data active = inhibition above about 31%); conditions: absorbance 615 nm, about 18 h, stronger effect = higher value
[8] = growth suppression of yeast trafficking mutant, preliminary HTS, modulators of trafficking downstream of Golgi apparatus project, 1536-format plate, OD 615 nm (AID 637; in the data active = inhibition above about 30%); conditions: yeast transport mutant growth, absorbance 615 nm, 18 h; stronger effect = higher value
[9] = H69AR cells + 2 uM doxorubicin, measured here: viability with 2 uM doxorubicin, stronger effect = lower value
[10] = H69AR cells, compound alone cytotoxicity

SMILES	viability [1] [%]	Her2 level [2]	viability [3]	viability [4]	viability [5]	differential viability (reversal) ([6]; H69AR cells + 2 uM doxorubicin)	viability [6, 9] [%]	viability [6, 10] [%]	inhibition [7]	inhibition [8]
Cc1ccc(Cl)cc1NC(=O)CSc1nnc(C)n1-c1ccccc1	90	79% (inactive)	90% (inactive)	91% (inactive)	86.6% (inactive)	6.06% (inactive)	80.6	86.6	-2.63% (inactive)	0.65% (inactive)
CS(=O)(=O)Nc1ccc(C(=O)NCCc2ccccc2)cc1	96.5	94.5% (inactive)	96.5% (inactive)	102% (inactive)	98.3% (inactive)	12.9% (inactive)	85.4	98.3	-3.47% (inactive)	-3.55% (inactive)
COc1ccc(Br)cc1S(=O)(=O)N1CC(C)OC(C)C1 (stereo not given)	90.5	100% (inactive)	90.5% (inactive)	95.6% (inactive)	91.3% (inactive)	-4.83% (inactive)	96.2	91.3	1.73% (inactive)	-6.35% (inactive)
Cc1n[nH]c(C)c1S(=O)(=O)N1CCCCCC1	98	80% (inactive)	98% (inactive)	105% (inactive)	101% (inactive)	0.14% (inactive)	101	101	-1.58% (inactive)	-3.17% (inactive)
O=C(Nc1ccccc1C(=O)N1CCCCCC1)c1cccc(S(=O)(=O)N2CCOCC2)c1	95.5	96% (inactive)	95.5% (inactive)	94.1% (inactive)	95.5% (inactive)	-7.13% (inactive)	103	95.5	-1.84% (inactive)	-1.45% (inactive)
CCCNS(=O)(=O)c1ccc(OCC(=O)NCc2ccco2)cc1	93.5	120% (inactive)	93.5% (inactive)	91.3% (inactive)	83.7% (inactive)	-3.46% (inactive)	87.2	83.7	1.6% (inactive)	-3.65% (inactive)
Cc1nc(N2CCc3ccccc32)[nH]c(=O)c1CCC(C)C	87.5	89% (inactive)	87.5% (inactive)	72.3% (inactive)	79.1% (inactive)	9.09% (inactive)	70	79.1	-2.99% (inactive)	6.17% (inactive)
O=C(Cn1cnc2c(nnn2-c2ccc(F)cc2)c1=O)N1CCCc2ccccc21	101	117% (inactive)	101% (inactive)	90.5% (inactive)	103% (inactive)	16.3% (inactive)	86.6	103	-9.59% (inactive)	-2.7% (inactive)
O=C(C1CCCN(S(=O)(=O)c2ccc(Br)s2)C1)N1CCCCCC1 (stereo not given)	83.5	95% (inactive)	83.5% (inactive)	98.4% (inactive)	98.1% (inactive)	9.84% (inactive)	88.2	98.1	-3.16% (inactive)	-3.5% (inactive)
CCOC(=O)C1CCN(c2c(NCCN3CCN(c4ccccc4)CC3)c(=O)c2=O)CC1	87.5	98.5% (inactive)	87.5% (inactive)	92.1% (inactive)	99.1% (inactive)	-5.04% (inactive)	104	99.1	0.38% (inactive)	-3.33% (inactive)
COCCNC(=O)C(c1ccc(O)cc1)N(Cc1ccco1)C(=O)CCC(=O)Nc1nccs1 (stereo not given)	81.5	104% (inactive)	81.5% (inactive)	104% (inactive)	99.5% (inactive)	11.1% (inactive)	88.3	99.5	-0.81% (inactive)	-6.23% (inactive)
COC(=O)n1c(=S)oc2cc(Cl)ccc21	102	102% (inactive)	102% (inactive)	62.7% (inactive)	93.6% (inactive)	3.97% (inactive)	89.6	93.6	0.26% (inactive)	25.6% (inactive)
CCS(=O)(=O)c1nc2ccccc2n1CC(=O)N1CCCCC1	88.5	82.5% (inactive)	88.5% (inactive)	96.7% (inactive)	80.4% (inactive)	3.6% (inactive)	76.8	80.4	-3.42% (inactive)	0.79% (inactive)
C=CCn1c(C)cc(C(=O)CSc2nc3ccccc3c(=O)[nH]2)c1C	90.5	92.5% (inactive)	90.5% (inactive)	61.5% (inactive)	77.8% (inactive)	-4.06% (inactive)	81.8	77.8	54.1% (active)	37.6% (active)
Cc1ccc(C)n1NC(=O)c1ccco1	90	90% (inactive)	90% (inactive)	87.2% (inactive)	94.8% (inactive)	-9.64% (inactive)	104	94.8	-2.76% (inactive)	-3.39% (inactive)
Cc1ccccc1NC(=O)Cc1nnc(SCC(=O)N2CCN(c3ccccc3)CC2)n1C	110	108% (inactive)	110% (inactive)	101% (inactive)	98.2% (inactive)	5.74% (inactive)	92.5	98.2	-5.53% (inactive)	-6.67% (inactive)
